Consider two molecules from ChEMBL document CHEMBL1158554, “3,5-Diaryl-1H-pyrazole as a molecular scaffold for the synthesis of apoptosis-inducing agents” (2010).

The source made the active and inactive calls. No cut-off for these calls is given here.

In assay [1] the test system is OVCAR. Kind of assay: Growth inhibition of human OVCAR cells after 48 hrs by MTT assay. The class given is functional. In short, it runs like this:
(§1)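 Cells seeded 3000/well (OVCA, SW620, H460) or 5000/well (AGS), grown 24 h, then exposed to serial dilutions (DMSO stock) for 48 h at 37 °C, 5% CO2. MTT (2 mg/ml in PBS) added for 2 h; formazan dissolved in DMSO and read at 570 nm. Inhibition = (1 − At/Ac)×100 vs vehicle; GI50 interpolated from dose–response curves; four to six separate experiments, mean ± SEM.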

Assay [2] concerns SW-620. Kind of assay: Growth inhibition of human SW620 cells after 48 hrs by MTT assay. The class given is functional. The conditions noted are these: SW-620, 48 h. In short, it runs like this:
as §1
(In general: Tetrazolium dyes change colour on reduction, which living cells bring about.)

Assay [3] concerns NCI-H460. Kind of assay: Growth inhibition of human H460 cells after 48 hrs by MTT assay. It is filed as functional. The conditions noted are these: NCI-H460, 48 h. In short, it runs like this:
as §1

In a further assay the test system is AGS. Kind of assay: Growth inhibition of human AGS cells after 48 hrs by MTT assay. It is filed as functional. In short, it runs like this:
as §1

Assay [4] concerns OVCAR. Kind of assay: Cell cycle arrest in human OVCAR cells assessed as accumulation at sub-G1 phase at 1.2 uM after 24 hrs by propidium iodide staining-based FACS analysis. It is filed as functional. The gist of the method: (§2)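 OVCA cells given 0.5% DMSO or compound for 24 h, harvested, PBS-rinsed, fixed in 80% ethanol and held at −20 °C until analysis. Propidium iodide DNA staining and flow cytometry; apoptotic nuclei scored as the subdiploid (sub-G1) peak, given as percent of the whole population. Untreated cells served as blank.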
(In flow cytometry, cells or beads pass a laser one at a time.)

Assay [5] relates to OVCAR. Kind of assay: Cell cycle arrest in human OVCAR cells assessed as accumulation at sub-G1 phase at 2.5 uM after 24 hrs by propidium iodide staining-based FACS analysis. The class given is functional. In short, it runs like this:
as §2

Assay [6] concerns OVCAR. Kind of assay: Cell cycle arrest in human OVCAR cells assessed as accumulation at sub-G1 phase at 5 uM after 24 hrs by propidium iodide staining-based FACS analysis. It is filed as functional. The gist of the method: as §2
The subject of assay [7] is OVCAR. Kind of assay: Induction of apoptosis in human OVCAR cells assessed as PARP cleavage at 1.2 to 5 uM after 16 hrs by Western blot analysis. It is filed as functional, cell-based. The gist of the method: (§3)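 OVCA cells treated 16 h (vehicle 1% DMSO), washed in PBS, lysed; 50 ug protein run on 15% SDS-PAGE, transferred to nitrocellulose, blocked overnight at 4 °C in TBST/5% milk. Probed with anti-PARP (1:500), anti-cleaved caspase-3, anti-cleaved caspase-9, anti-phospho-Akt, anti-Akt, anti-beta-actin (1:1000), then secondary IgG 1:10,000 for 1 h at room temperature; ECL detection. Total Akt used as reference for phospho-Akt.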
A general note: A western blot detects proteins with antibodies after separation by electrophoresis.

The subject of assay [8] is OVCAR. Kind of assay: Induction of apoptosis in human OVCAR cells assessed as increase in cleaved caspase-3 level at 1.2 to 5 uM after 16 hrs by Western blot analysis. The class given is functional, cell-based. The gist of the method:
as §3

Assay [9] has as its system OVCAR. Kind of assay: Induction of apoptosis in human OVCAR cells assessed as increase in cleaved caspase-9 level at 1.2 to 5 uM after 16 hrs by Western blot analysis. It is filed as functional, cell-based. In short, it runs like this: as §3
The target in assay [10] is RAC-alpha serine/threonine-protein kinase (Homo sapiens) (UniProt P31749). Kind of assay: Inhibition of Akt phosphorylation in human OVCAR cells at 1.2 to 5 uM after 16 hrs by Western blot analysis. It is filed as cell-based. In short, it runs like this:
as §3

The test system of assay [11] is SW-620. Kind of assay: Growth inhibition of human SW620 cells at 40 uM after 48 hrs by MTT assay. The class given is functional, cell-based. The gist of the method: (§4)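 MTT growth inhibition at the top tested concentration of 40 uM, 48 h exposure, cells seeded as for GI50 (3000/well OVCA, SW620, H460; 5000/well AGS).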
In assay [12] the test system is NCI-H460. Kind of assay: Growth inhibition of human H460 cells at 40 uM after 48 hrs by MTT assay. The class given is functional, cell-based. In short, it runs like this:
as §4

RAC-alpha serine/threonine-protein kinase (Homo sapiens), sequence (P31749 whole entry): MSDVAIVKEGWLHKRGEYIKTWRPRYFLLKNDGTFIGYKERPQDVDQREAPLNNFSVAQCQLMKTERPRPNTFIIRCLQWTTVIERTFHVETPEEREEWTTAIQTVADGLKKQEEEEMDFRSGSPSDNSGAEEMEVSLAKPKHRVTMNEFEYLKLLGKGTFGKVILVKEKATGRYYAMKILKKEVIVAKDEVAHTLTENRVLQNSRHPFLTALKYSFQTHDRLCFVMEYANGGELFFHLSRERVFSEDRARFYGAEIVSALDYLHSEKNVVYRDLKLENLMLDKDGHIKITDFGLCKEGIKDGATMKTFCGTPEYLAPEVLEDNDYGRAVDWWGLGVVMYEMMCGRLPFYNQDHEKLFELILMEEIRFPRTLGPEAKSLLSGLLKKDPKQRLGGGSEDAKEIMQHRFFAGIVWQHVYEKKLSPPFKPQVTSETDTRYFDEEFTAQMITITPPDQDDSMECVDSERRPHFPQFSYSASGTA

By GI50 is commonly meant the concentration at which growth is held to half of that of the control. A higher GI50 goes with less potent growth inhibition. `COc1ccc(-c2cc(-c3ccccc3-c3ccccc3)n[nH]2)cc1`: the concentration for 50% growth inhibition (GI50) in the assay on OVCAR [1] is 670 nM; with SW-620 [2], 890 nM; in the assay with NCI-H460 [3], 730 nM; in the assay on AGS it was 790 nM. Besides, the Activity is reported as 14.97% in the assay on OVCAR [4], 20.53% in the assay with OVCAR [5] and 32.05% in the assay with OVCAR [6]. Also, the outcome with OVCAR [7], with OVCAR [8] and with OVCAR [9] was Active. The inhibition result in [10] is “Active”.

Consider `FC(F)(F)c1ccc(-c2cc(-c3ccccc3-c3ccccc3)n[nH]2)cc1`, for which the GI50 with OVCAR [1] stood at 2750 nM; with AGS, 6900 nM. In addition, the “growth inhibition (GI)” value in the assay with SW-620 [11] and in the assay on NCI-H460 [12] was “inactive” throughout. For the same molecule, the Activity with OVCAR [4] is reported as 11.43%; in the assay on OVCAR [5] it was 15.75%; in the assay on OVCAR [6], 23.51%. The result with OVCAR [7], with OVCAR [8] and with OVCAR [9] was Active. The inhibition result in assay [10] is “Active”.
